Measured values gathered from unrelated publications.
Compare with care: the assays were run in different laboratories.
Target: Alpha-glucosidase MAL12 (MAL12, Saccharomyces cerevisiae S288c, UniProt P53341)
Read-out: enzyme activity
Mode: inhibitor

| SMILES | test | setting | IC50 [µM] |
| --- | --- | --- | --- |
| CC1(C)CC(=O)C2=C(C1)n1c(=O)c3ccccc3c(=O)n1C2c1cn(-c2ccccc2)nc1-c1ccc(Br)cc1 (stereo not shown) | absorbance | – | 353 |
| COc1ccc(-c2c(N)c(-c3ccc(C)cc3)nc3ncnn23)cc1 | absorbance | – | 89.3 |
| COc1cc(O)c2c(c1)oc(=O)c1c3cc(O)c(O)cc3oc21 | absorbance | – | 39.1 |
| CC(=O)C1=C(C)n2c(=O)c3ccccc3c(=O)n2C1c1cn(-c2ccccc2)nc1-c1ccc([N+](=O)[O-])cc1 (stereo not shown) | absorbance | – | 86.7 |
| C[C@H]1CN(C(=O)Nc2ccc(C(F)(F)F)cc2)CCN1c1ccnc(Nc2ccc(Cl)c(Cl)c2)n1 | absorbance | pH 6.9 | 1.69 |
| CC(=O)C1=C(C)n2c(=O)c3ccccc3c(=O)n2C1c1cn(-c2ccccc2)nc1-c1ccc(C)cc1 (stereo not shown) | absorbance | – | 167 |
| C[C@H]1CN(C(=O)Nc2ccc(C(F)(F)F)cc2)CCN1c1ccnc(Nc2ccc(Cl)c(OCc3ccccc3)c2)n1 | absorbance | pH 6.9 | 1.5 |
| Nc1c(-c2ccccc2)nc2ncnn2c1-c1ccccc1Cl | absorbance | – | 125 |
| CC1(C)CC(=O)C2=C(C1)n1c(=O)c3ccccc3c(=O)n1C2c1cn(-c2ccccc2)nc1-c1ccc([N+](=O)[O-])cc1 (stereo not shown) | absorbance | – | 285 |
| CCCCCCCCCCCC(=O)OCC(C)(C)CC1=C(O)C(=O)c2ccccc2C1=O | – | – | 2.6 |
| Cc1ccc(-c2nn(-c3ccccc3)cc2C2C3=C(CC(C)(C)CC3=O)n3c(=O)c4ccccc4c(=O)n32)cc1 (stereo not shown) | absorbance | – | 282 |
| Nc1c(-c2ccc(Cl)cc2)nc2ncnn2c1-c1cccs1 | absorbance | – | 82.4 |
| C[C@H]1CN(C(=O)Nc2ccc(C(F)(F)F)cc2)CCN1c1ccnc(Nc2ccccc2O)n1 | absorbance | pH 6.9 | 5.13 |
| Cc1ccc(-c2nc3ncnn3c(-c3ccc(Cl)cc3)c2N)cc1 | absorbance | – | 54.6 |
| CCCCCCCCCCCCCCCCCC(=O)OCC(C)(C)CC1=C(O)C(=O)c2ccccc2C1=O | – | – | 25.7 |
| C[C@H]1CN(C(=O)Nc2ccc(C(F)(F)F)cc2)CCN1c1ccnc(Nc2cccc([N+](=O)[O-])c2)n1 | absorbance | pH 6.9 | 1.03 |
